# Screening results (PubChem BioAssay)
# Hep lipid drop: modulators of hepatic lipid droplet formation. AML12 mouse hepatocytes, oleate lipid droplets, BODIPY imaging. 0.4% of 240,000 active. inhibition, % at 6.5 µM;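 active = lipid droplet intensity inhibited by at least 50%, with more than 500 cells counted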
#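 Material: mouse AML12 hepatocyte cell line, fixed after treatment; Timing: compound with oleate, overnight; Technique: high-content imaging of BODIPY-stained droplets and DAPI nuclei; Probe or stimulus: oleate, 100 µM final; Dosing: compound at 6.5 µM only.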
# aDG glyco up: increases alpha dystroglycan glycosylation. Pro5-aDG cells, alpha-DG glycosylation AlphaScreen (IIH6); 0% Pro5, 100% B10-LARGE cell signal. activation, % at 10 µM. 0.22% of 360,000 active. AID 624168;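 active = activation of at least 8% versus controls, or a plate z-score of at least 8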;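 also: Pro5 are CHO cells carrying HIG-tagged alpha-DG that lacks glycosylation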
# V-ATPase pH: regulators of yeast V-ATPase proton transport; response, % at 10 µM; S. cerevisiae, pHLuorin cytosolic pH fluorescence; AID 504577; 0.37% of 350,000 active; in the data active = response mostly above about 7.3%, no sharp cut-off; inactive = mostly below about 5.4%; also: actives read high
# MPTP block: permeability transition pore inhibition; isolated mouse mitochondria, Ca2+ swelling absorbance, 30 min; inhibition, % at 10 µM; 1.4% of 360,000 active;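 active = inhibition of 50% or more, scaled per plate between neutral and stimulator controls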;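 also: 0% = DMSO wells given calcium and 100% = 1 mM EGTA wells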
# ADAM17 inh: ADAM17 inhibition, QFRET primary screen; inhibition, % at 6.95 µM; 0.83% of 370,000 active; recombinant ADAM17, EDANS/DABCYL FRET peptide cleavage; AID 720648; P78536;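 active = inhibition above the mean of compounds lying between control limits plus 3 SD, set per campaign, cut at about 8.5% in these data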;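 also: 0% = DMSO-only wells as the low control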
# Target sequence (P78536 215-824 limits assumed): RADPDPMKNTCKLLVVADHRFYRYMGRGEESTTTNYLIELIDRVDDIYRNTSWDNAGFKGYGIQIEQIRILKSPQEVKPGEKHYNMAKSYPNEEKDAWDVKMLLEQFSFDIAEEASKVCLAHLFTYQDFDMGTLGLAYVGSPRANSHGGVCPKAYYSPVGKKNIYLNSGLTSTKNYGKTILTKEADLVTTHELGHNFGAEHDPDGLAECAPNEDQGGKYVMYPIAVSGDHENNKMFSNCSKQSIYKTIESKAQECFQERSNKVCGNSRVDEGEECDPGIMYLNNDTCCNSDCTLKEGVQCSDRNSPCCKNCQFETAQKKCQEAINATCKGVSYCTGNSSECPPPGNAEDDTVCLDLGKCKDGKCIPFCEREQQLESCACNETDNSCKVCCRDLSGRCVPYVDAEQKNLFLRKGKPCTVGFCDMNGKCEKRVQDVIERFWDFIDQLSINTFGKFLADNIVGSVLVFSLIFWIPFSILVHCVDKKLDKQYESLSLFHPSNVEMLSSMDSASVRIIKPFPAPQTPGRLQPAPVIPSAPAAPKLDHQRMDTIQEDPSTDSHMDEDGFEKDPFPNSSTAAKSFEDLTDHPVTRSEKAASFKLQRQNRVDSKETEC
# ADAM10 inh: inhibits human ADAM10; recombinant ADAM10, EDANS/DABCYL FRET peptide cleavage, 3 h; inhibition, % at 7 µM; 0.62% of 370,000 active;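 active = inhibition above a per-campaign cutoff equal to the mean of compounds falling between control-based bounds plus 3 SD, cut at about 20% in these data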;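 also: 0% = DMSO wells while the 100% control is not disclosed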
# ADAM10 ctr: counter-screen for ADAM17 exosite inhibitors: inhibitors of human ADAM10; shares compounds with ADAM17 inh; recombinant ADAM10, EDANS/DABCYL FRET peptide cleavage, 3 h; inhibition, % at 6.95 µM; 47% of 2,900 active;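 active = mean inhibition over the triplicate runs exceeds the activity threshold set in the earlier primary screen, cut at about 20% in these data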;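 also: 0% = DMSO wells and 100% = marimastat wells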
# ADAM17 confirm: confirmation of inhibitors of human ADAM17 | shares compounds with ADAM17 inh | recombinant ADAM17, EDANS/DABCYL QFRET peptide cleavage | inhibition, % at 6.95 µM | 65% of 2,900 active | AID 743257;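 active = mean inhibition across replicates above the hit cutoff set in the primary screen, cut at about 8.5% in these data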;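 also: 0% = DMSO wells and 100% = marimastat wells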
# The depositor's hits bear a star; . = not tested or not shown. Rows were chosen to be rich in hits. Some 3.1% of all compounds tested hit in one or more screens of this group.
SMILES,Hep lipid drop,aDG glyco up,V-ATPase pH,MPTP block,ADAM17 inh,ADAM10 inh,ADAM10 ctr,ADAM17 confirm
COc1ccc(NC(=O)CN2C(=O)NC(c3ccccc3)(c3ccccc3)C2=O)cc1,-6,0,0,1,4,10,.,.
CCOC(=O)[C@H]1[C@H]2COc3ccc(C)cc3[C@@H]2N2C(=O)c3cc(Br)ccc3NC(=O)[C@@]12C,.,0,1,0,9.5*,10,49*,17*
C=CCNC(=S)NNC(=O)CSc1nc2ccccc2s1,0,0,1,2,11*,5,0,5
Cc1cc(N/N=C/c2ccccc2Cl)nc(NCc2ccccc2)n1,-23,0,3,8,11*,19,1,6
CCNC(=O)O/N=C(\C)c1sc(-c2ccc(Cl)cc2)nc1C,.,1,2,1,9.8*,12,7,8
COc1ccc(N=C2SC(CC(=O)Nc3ccc(F)cc3)C(=O)N2Cc2ccco2)cc1 (stereo unspecified),6,2,2,4,12*,15,18,13*
O=C(N[C@H]1C/C=C\C[C@@H](CC(=O)N(CCO)Cc2ccccc2)C(=O)N[C@H](Cc2c[nH]c3ccccc23)COC1=O)OCC1c2ccccc2-c2ccccc21,.,0,0,-2,10*,9,21*,13*
CCOC(=O)c1ccc(NS(=O)(=O)c2cnc[nH]2)cc1,3,0,-3,0,9.3*,-10,-4,-3
CN(c1ccccc1)S(=O)(=O)c1cccc(NC(=O)COC(=O)C2CCCCC2)c1,-16,0,2,2,8.8*,14,32*,14*
CN1CCS/C1=C/C=C1\SC(=S)N(CC(=O)O)C1=O,3,0,3,1,8.9*,15,27*,13*
Cc1ccc(C(C(=O)NCc2ccccc2)N(Cc2cccs2)C(=O)c2ccc3c(c2)OCCO3)cc1 (stereo unspecified),8,-1,3,5,10*,15,14,11*
CCc1ccc(NC(=O)Nc2cccs2)cc1,.,0,5,-5,-2,-3,.,.
Cc1ccc(-n2c(SCC(=O)Nc3cccc(S(=O)(=O)NC4=NCCCCC4)c3)nc3ccccc3c2=O)cc1,-7,0,12,2,8,18,.,.
COc1ccc(OC)c(S(=O)(=O)N2CCC(c3cn4ccccc4n3)CC2)c1,.,.,.,.,-76,-293,.,.
CCCc1c(-c2ccc(F)cc2F)ncn1Cc1cccc(-c2ccccc2)c1,.,0,.,3,16*,14,2,6
C/C(=C/c1c[n+](Cc2ccc3c(c2)OCO3)c(N)[nH]1)Cn1[nH]c(=O)n(-c2ccccc2)c1=O,.,.,.,.,-5,-6,.,.
Cc1ccc(S(=O)(=O)CC(=O)Nc2ncc([N+](=O)[O-])s2)cc1,-3,0,5,0,0,-1,.,.
Nn1c(COc2cccc(Br)c2)nnc1SCC(=O)N1CCc2ccccc2C1,.,0,4,1,12*,10,5,7
COc1cccc(C#Cc2ccc3c(c2)O[C@H](CN(C)S(=O)(=O)c2ccccc2F)[C@H](C)CN([C@H](C)CO)S3(=O)=O)c1,.,0,-1,-2,11*,-6,-24,-5
Cc1onc(-c2ccc(Cl)cc2)c1-c1ccn(S(=O)(=O)c2ccccc2)n1,.,.,.,.,14*,17,11,10*
O=C(OCCC1Oc2cccnc2NC1=O)c1ccc([N+](=O)[O-])cc1 (stereo unspecified),-10,.,.,.,9.1*,13,2,6
CCCCCCN1C[C@H](n2cc(C3CC3)nn2)[C@@H](O)C[C@@H]1c1ccc(C)cc1,.,0,2,-1,15*,13,17,8
CN1CCN(C(c2ccc(C(F)(F)F)cc2)c2cc(Cl)c3cccnc3c2O)CC1 (stereo unspecified),-133,.,.,.,12*,16,36*,16*
COC(=O)C1CN(Cc2ccc(Cl)cc2)CCS(=O)(=O)N1Cc1cn(Cc2ccc(F)cc2)nn1 (stereo unspecified),.,.,.,.,-1,4,.,.
CC(=O)Nc1ccc(NC(=O)C(C)OC(=O)C23CC4CC(CC(Cl)(C4)C2)C3)cc1 (stereo unspecified),.,0,2,1,9.9*,-4,6,6
SMILES,Hep lipid drop,aDG glyco up,V-ATPase pH,MPTP block,ADAM17 inh,ADAM10 inh,ADAM10 ctr,ADAM17 confirm
O=S(=O)(Nc1ccc2c3c(cccc13)CC2)c1ccc(F)cc1,.,0,0,2,2,9,.,.
CCN1C(=O)[C@@H]2[C@@H](c3ccc(SC4CCCCC4)c(OC)c3)N3CCCC[C@@]3(C(=O)OC)[C@@H]2C1=O,.,0,-3,0,-1,2,.,.
CN(C)c1cccc(-c2cnc(N3CCC(C(N)=O)CC3)s2)c1,.,.,.,.,-15,-36,.,.
CCSc1ccc([C@@H]2[C@H]3C(=O)N(C)C(=O)[C@H]3[C@]3(C(=O)OC)CCCCN23)cc1OC,.,0,-7,1,11*,3,26*,13*
O=C(Nc1cccc(S(=O)(=O)N2CCOCC2)c1)c1ccco1,12,0,2,0,-4,-8,.,.
CCn1c(COc2ccc(C)cc2)nnc1SCC(=O)Nc1ccc(C(=O)OC)cc1,.,.,.,.,1,3,.,.
O=C(NCc1ccccc1)OC1CCC12CCC(c1ccccc1)CC2 (stereo unspecified),.,.,.,.,0,7,.,.
CSCCC(NC(=O)c1ccc(Cl)cc1)C(=O)OCC(=O)Nc1cc(Cl)ccc1C#N (stereo unspecified),2,0,-2,18,1,11,.,.
COc1cc(C)c2c(c1C=O)Oc1c(c(C)c(O)c3c1C(O)OC3=O)OC2=O (stereo unspecified),14,0,5,-1,39*,6,6,6
CCCC(=O)NC(NC(=S)Nc1ccc(S(N)(=O)=O)cc1)C(Cl)(Cl)Cl (stereo unspecified),-11,0,-2,0,0,0,.,.
CCOc1cccc(-c2nnc(SCC(=O)Nc3ccc4c(c3)OCO4)n2N)c1,.,.,.,.,-2,-6,.,.
O=c1[nH]c(=S)n(-c2ccc(Br)cc2)c2ncccc12,.,0,1,1,11*,6,20,11*
COc1cccc(S(=O)(=O)N(C)C[C@@H]2Oc3cc(Br)ccc3S(=O)(=O)N([C@@H](C)CO)C[C@@H]2C)c1,.,0,-2,-3,4,14,.,.
Cc1c(N2C(=O)/C(=C\c3ccccc3O)SC2=S)c(=O)n(-c2ccccc2)n1C,0,0,4,1,-6,-10,.,.
